Data: ChEMBL document CHEMBL3045952, “Design, synthesis, and fungicidal activity of novel analogues of pyrrolnitrin” (J Agric Food Chem, 2009)

Assays:
Format in all cases: functional
Details in all cases: read-out: GI
[1] = test system: Botryosphaeria berengeriana; assay: Fungicidal activity against Botryosphaeria berengeriana assessed as mycelium growth inhibition at 20 ug/mL by mycelium growth rate method
Summary of the method: (§1)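 In vitro mycelium growth rate method, with fenpiclonil as control. Compounds were tested at 50, 20 and 10 μg mL-1. Mycelial diameters were measured once the mycelia had grown completely. Inhibition (%) = (D1 − D2)/D1 × 100, where D1 is the mean mycelial diameter in the blank and D2 is the mean diameter with compound.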

[2] = test system: Botryosphaeria berengeriana; assay: Fungicidal activity against Botryosphaeria berengeriana assessed as mycelium growth inhibition at 10 ug/mL by mycelium growth rate method; summary of the method: as §1
[3] = test system: Mycosphaerella arachidis; assay: Fungicidal activity against Mycosphaerella arachidis assessed as mycelium growth inhibition at 20 ug/mL by mycelium growth rate method; summary of the method: as §1
[4] = test system: Alternaria solani; assay: Fungicidal activity against Alternaria solani assessed as mycelium growth inhibition at 10 ug/mL by mycelium growth rate method; summary of the method: as §1
[5] = test system: Botryosphaeria berengeriana; assay: Fungicidal activity against Botryosphaeria berengeriana assessed as mycelium growth inhibition at 50 ug/mL by mycelium growth rate method; summary of the method: as §1
[6] = test system: Alternaria solani; assay: Fungicidal activity against Alternaria solani assessed as mycelium growth inhibition at 20 ug/mL by mycelium growth rate method; summary of the method: as §1
[7] = test system: Mycosphaerella arachidis; assay: Fungicidal activity against Mycosphaerella arachidis assessed as mycelium growth inhibition at 10 ug/mL by mycelium growth rate method; summary of the method: as §1
[8] = test system: Fusarium graminearum; assay: Fungicidal activity against Fusarium graminearum assessed as mycelium growth inhibition at 20 ug/mL by mycelium growth rate method; summary of the method: as §1
[9] = test system: Fusarium graminearum; assay: Fungicidal activity against Fusarium graminearum assessed as mycelium growth inhibition at 50 ug/mL by mycelium growth rate method; summary of the method: as §1
[10] = test system: Fusarium oxysporum; assay: Fungicidal activity against Fusarium oxysporum assessed as mycelium growth inhibition at 10 ug/mL by mycelium growth rate method; summary of the method: as §1
[11] = test system: Fusarium oxysporum; assay: Fungicidal activity against Fusarium oxysporum assessed as mycelium growth inhibition at 20 ug/mL by mycelium growth rate method; summary of the method: as §1
[12] = test system: Fusarium graminearum; assay: Fungicidal activity against Fusarium graminearum assessed as mycelium growth inhibition at 10 ug/mL by mycelium growth rate method; summary of the method: as §1
[13] = test system: Fusarium oxysporum; assay: Fungicidal activity against Fusarium oxysporum assessed as mycelium growth inhibition at 50 ug/mL by mycelium growth rate method; summary of the method: as §1
[14] = test system: Mycosphaerella arachidis; assay: Fungicidal activity against Mycosphaerella arachidis assessed as mycelium growth inhibition at 50 ug/mL by mycelium growth rate method; summary of the method: as §1
[15] = test system: Alternaria solani; assay: Fungicidal activity against Alternaria solani assessed as mycelium growth inhibition at 50 ug/mL by mycelium growth rate method; summary of the method: as §1

Structure (SMILES) | inhibition of growth at 20 µg/mL [1] | inhibition of growth at 10 µg/mL [2] | inhibition of growth at 20 µg/mL [3] | inhibition of growth at 10 µg/mL [4] | inhibition of growth at 50 µg/mL [5] | inhibition of growth at 20 µg/mL [6] | inhibition of growth at 10 µg/mL [7] | inhibition of growth at 20 µg/mL [8] | inhibition of growth at 50 µg/mL [9] | inhibition of growth at 10 µg/mL [10] | inhibition of growth at 20 µg/mL [11] | inhibition of growth at 10 µg/mL [12] | inhibition of growth at 50 µg/mL [13] | inhibition of growth at 50 µg/mL [14] | inhibition of growth at 50 µg/mL [15]
O=[N+]([O-])c1cc(Cl)cc(Cl)c1-c1ccsc1[N+](=O)[O-] | 17% | 2% | 11% | 16% | 27% | 32% | 0% | 0% | 0% | 10% | 14% | 0% | 28% | 27% | 38%
O=[N+]([O-])c1cc(-c2ccc(F)cc2[N+](=O)[O-])cs1 | 10% | 4% | 27% | 6% | 46% | 25% | 11% | 0% | 12% | 7% | 17% | 0% | 25% | 44% | 41%
O=[N+]([O-])c1cc(F)c(Cl)cc1-c1ccsc1[N+](=O)[O-] | 36% | 12% | 5% | 48% | 42% | 54% | 0% | 4% | 20% | 14% | 28% | 0% | 39% | 18% | 61%
O=[N+]([O-])c1cc(-c2c(Cl)cc(Cl)c(Cl)c2[N+](=O)[O-])cs1 | 10% | 0% | 20% | 17% | 24% | 26% | 5% | 0% | 0% | 0% | 0% | 0% | 4% | 35% | 34%
O=[N+]([O-])c1cc(-c2cc(Cl)c(F)cc2[N+](=O)[O-])cs1 | 2% | 0% | 11% | 0% | 14% | 16% | 0% | 0% | 0% | 0% | 7% | 0% | 10% | 16% | 25%
O=[N+]([O-])c1cc(F)ccc1-c1ccsc1[N+](=O)[O-] | 4% | 0% | 0% | 9% | 14% | 25% | 0% | 0% | 0% | 0% | 7% | 0% | 17% | 16% | 48%
O=[N+]([O-])c1ccc(F)cc1-c1ccsc1 | 36% | 0% | 12% | 5% | 72% | 25% | 0% | 43% | 65% | 18% | 50% | 21% | 87% | 25% | 75%
O=[N+]([O-])c1cc(Cl)cc(Cl)c1-c1ccsc1 | 72% | 42% | 18% | 20% | 82% | 55% | 0% | 26% | 39% | 56% | 81% | 8% | 87% | 25% | 60%
O=[N+]([O-])c1cc(-c2c(Cl)cc(Cl)cc2[N+](=O)[O-])cs1 | 17% | 10% | 16% | 25% | 25% | 32% | 5% | 16% | 24% | 21% | 32% | 8% | 39% | 27% | 41%
O=[N+]([O-])c1sccc1-c1c(Cl)cc(Cl)c(Cl)c1[N+](=O)[O-] | 13% | 0% | 25% | 0% | 40% | 26% | 5% | 0% | 0% | 0% | 0% | 0% | 22% | 40% | 34%
O=[N+]([O-])c1cc(F)ccc1-c1ccsc1 | 20% | 0% | 0% | 10% | 80% | 35% | 0% | 30% | 39% | 0% | 50% | 8% | 75% | 0% | 55%
O=[N+]([O-])c1cc(-c2ccc(Cl)cc2[N+](=O)[O-])cs1 | 0% | 0% | 0% | 0% | 2% | 0% | 0% | 0% | 4% | 0% | 0% | 0% | 17% | 2% | 19%
O=[N+]([O-])c1cc(Cl)ccc1-c1ccsc1 | 38% | 14% | 6% | 0% | 80% | 20% | 0% | 21% | 39% | 25% | 43% | 13% | 75% | 25% | 55%
O=[N+]([O-])c1ccccc1-c1ccsc1[N+](=O)[O-] | 25% | 0% | 16% | 9% | 30% | 16% | 8% | 14% | 23% | 0% | 13% | 6% | 22% | 25% | 25%
